Measurements pooled from the literature.
Each line is one published result; the experiments were not run side by side.
Target: Dual specificity tyrosine-phosphorylation-regulated kinase 4 (DYRK4, Homo sapiens, UniProt Q9NR20)
Sequence (Q9NR20 1-520, as in one of the studies): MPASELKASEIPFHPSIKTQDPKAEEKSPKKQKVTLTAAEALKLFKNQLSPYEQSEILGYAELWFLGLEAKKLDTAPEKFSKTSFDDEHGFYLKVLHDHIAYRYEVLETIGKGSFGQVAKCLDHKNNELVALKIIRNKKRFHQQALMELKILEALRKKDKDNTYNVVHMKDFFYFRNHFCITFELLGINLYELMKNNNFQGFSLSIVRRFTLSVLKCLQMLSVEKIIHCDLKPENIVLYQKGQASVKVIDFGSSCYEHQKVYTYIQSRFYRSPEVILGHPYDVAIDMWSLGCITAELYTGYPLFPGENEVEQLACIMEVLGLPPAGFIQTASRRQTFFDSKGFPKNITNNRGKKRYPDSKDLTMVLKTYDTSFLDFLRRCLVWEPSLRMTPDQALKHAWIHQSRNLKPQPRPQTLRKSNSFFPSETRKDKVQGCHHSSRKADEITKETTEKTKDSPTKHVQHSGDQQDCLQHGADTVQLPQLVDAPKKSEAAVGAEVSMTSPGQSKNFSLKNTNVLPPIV

O=C1Nc2ccc(Cl)cc2C1=Cc1cc(Cl)c(O)c(Cl)c1  remaining signal (cell-free assay; 0.5 µM): 95.7%
COc1cc2ncnc(Nc3ccc(Oc4ccccc4)c(C)c3C)c2cc1OC  inhibition (enzyme activity; inhibitor; 1 µM): -1%
Cn1cc(-c2cccc(N3CCc4c(sc5c4CC(C)(C)C5)C3=O)c2CO)cc(Nc2ccncn2)c1=O  inhibition (enzyme activity; inhibitor; 1 µM): 2%
O=C(Nc1cnn(-c2csc(C(=O)NC3COC3)c2)c1)Nc1ccccc1Cl  remaining activity (enzyme activity; inhibitor; 5 µM): 94.6%
CC(C)(C)c1nc2c(s1)c1nc(N)ncc1c1ccc(NS(=O)(=O)c3c(F)cccc3F)c(F)c12  remaining activity (enzyme activity; inhibitor; radiometric; 1 µM): 92%
O=C1NC(=O)c2cc(Nc3ccc(F)cc3)c(Nc3ccc(F)cc3)cc21  remaining signal (cell-free assay; 0.5 µM): 98.6%
Cn1cnc(Br)c1C1=CN(c2ncnc3[nH]cnc23)CCS1  inhibition (enzyme activity; inhibitor; radiometric; 50 nM): 14.9%
CC(C)(O)[C@H]1CC[C@H](Nc2ccc3ncc(-c4cccc(C(F)(F)F)c4)n3n2)CC1  remaining activity (enzyme activity; inhibitor; 1 µM): 97.3%
CCCS(=O)(=O)Nc1ccc(F)c(C(=O)c2c[nH]c3ncc(-c4ccc(Cl)cc4)cc23)c1F  inhibition (enzyme activity; inhibitor; 1 µM): < 10%
O=C(Nc1cnn(-c2csc(C(=O)NC3COC3)c2)c1)Nc1c(F)cccc1Cl  remaining activity (enzyme activity; inhibitor; 5 µM): 96.2%
COc1cc2ncnc(Nc3ccc(Oc4ccccc4)cc3C)c2cc1OC  inhibition (enzyme activity; inhibitor; 1 µM): 0%
Cn1cc(-c2cc(F)cc(N3CCn4c(cc5c4CCCC5)C3=O)c2CO)cc(Nc2ccc(N3CCN(C4COC4)CC3)cn2)c1=O  inhibition (enzyme activity; inhibitor; 0.1 µM): 5%
CC(C)(C)c1nc(-c2cccc(NS(=O)(=O)c3c(F)cccc3F)c2F)c(-c2ccnc(N)n2)s1  remaining activity (enzyme activity; inhibitor; radiometric; 1 µM): 38%
COc1cc(-c2cc(-c3ccc(N4CCNCC4)cc3)cnc2C)cc(OC)c1OC  inhibition (enzyme activity; inhibitor; 0.1 µM): 2%
